The results in this text go back to ChEMBL document CHEMBL3797104, “Triazole tethered C5-curcuminoid-coumarin based molecular hybrids as novel antitubulin agents: Design, synthesis, biological investigation and docking studies” (Eur J Med Chem, 2016).

Activity calls are given as the source filed them. No cut-off for these calls is given here.

A short description of test [1]: Cytotoxicity against human HCT116 cells assessed as growth inhibition at 50 uM after 48 hrs by SRB assay. It is filed as functional. Particulars: HCT-116, 48 h, read-out: GI. The method, boiled down: (§1)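 Single-concentration screen at 50 µM. Cells grew 24 h at 37 °C, then had 48 h exposure in complete medium.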
Test [2] in a line: Cytotoxicity against human COLO205 cells assessed as growth inhibition at 50 uM after 48 hrs by SRB assay. The class given is functional. Particulars: COLO 205, 48 h, read-out: GI. The method, boiled down: as §1
Test [3] concerns PC-3. The experiment in a line: (§2) Cytotoxicity against human PC3 cells assessed as growth inhibition at 50 uM after 48 hrs by SRB assay. The class given is functional. The method, boiled down: as §1
Test [4] in a line: Cytotoxicity against human THP1 cells assessed as growth inhibition at 50 uM after 48 hrs by SRB assay. The class given is functional. Particulars: THP-1, 48 h, read-out: GI. The method, boiled down:
as §1

Test [5] can be described thus: Cytotoxicity against human COLO205 cells after 48 hrs by SRB assay. It is filed as functional, cell-based. Particulars: COLO 205, 48 h. The method, boiled down:
(§3)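 SRB assay in 96-well plates. Cells were seeded and grown 24 h at 37 °C in a CO2 incubator, then given test material in complete medium for a further 48 h. Cells were fixed with cold 50% TCA for 1 h at 4 °C, stained 30 min with 0.4% SRB in 1% acetic acid, and washed with […]. IC50 was taken from multi-concentration testing, run only for hybrids giving >70% inhibition at 50 µM in at least one line.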

A short description of test [6]: as §2. The class given is functional. The note with it: PC-3, 48 h, read-out: GI. The gist of the method:
as §1

A short description of test [7]: Cytotoxicity against human HCT116 cells after 48 hrs by SRB assay. The class given is functional, cell-based. Particulars: HCT-116, 48 h. The gist of the method: as §3
A short description of test [8]: Cytotoxicity against human THP1 cells after 48 hrs by SRB assay. It is filed as functional, cell-based. Particulars: THP-1, 48 h. The method, boiled down: as §3

For the compound `COc1ccc(/C=C/C(=O)/C=C/c2ccc(OCc3cn(CCCCCOc4cc(=O)oc5ccccc45)nn3)c(OC)c2)cc1`, the inhibition of growth at 50 µM in test [1] is 35%; in test [2] it was 30%; in test [4], 39%. Also, the “growth inhibition (GI)” value in test [3] is “inactive”.

On to `COc1cc(/C=C/C(=O)/C=C/c2cccs2)ccc1OCc1cn(CCCCOc2cc(=O)oc3ccccc23)nn1`, for which the inhibition of growth at 50 µM in test [1] was determined as 41%; in test [2], 40%; in test [4] it was 44%. For the same compound, the “growth inhibition (GI)” value in test [3] is “inactive”.

Consider `COc1cccc(/C=C/C(=O)/C=C/c2ccc(OCc3cn(CCOc4cc(=O)oc5ccccc45)nn3)c(OC)c2)c1`, for which the inhibition of growth at 50 µM in test [1] came to 70%; in test [2], 69%; in test [6], 13%; in test [4], 77%. In addition, the results for the IC50 in test [5], in test [7] and in test [8] were 11.9 µM, 9.76 µM and 7.13 µM, respectively.

For `COc1cc(/C=C/C(=O)/C=C/c2ccco2)ccc1OCc1cn(CCCCCOc2cc(=O)oc3ccccc23)nn1`, the inhibition of growth at 50 µM was 37% in test [1], 33% in test [2] and 39% in test [4]. In addition, in test [3], the “growth inhibition (GI)” value is “inactive”.

Regarding `COc1cccc(/C=C/C(=O)/C=C/c2ccc(OCc3cn(CCCOc4cc(=O)oc5ccccc45)nn3)c(OC)c2)c1`, the inhibition of growth at 50 µM was found to be 55% in test [1], 52% in test [2] and 58% in test [4]. Moreover, the “growth inhibition (GI)” value in test [3] was “inactive”.

Consider `COc1ccccc1/C=C/C(=O)/C=C/c1ccc(OCc2cn(CCCCOc3cc(=O)oc4ccccc34)nn2)c(OC)c1`, for which the inhibition of growth at 50 µM worked out at 43% in test [1], 47% in test [2] and 40% in test [4]. In test [3], the “growth inhibition (GI)” value is “inactive”.

For `COc1ccc(/C=C/C(=O)/C=C/c2ccc(OCc3cn(CCOc4cc(=O)oc5ccccc45)nn3)c(OC)c2)cc1`, the inhibition of growth at 50 µM was determined as 71% in test [1], 68% in test [2], 15% in test [6] and 78% in test [4]. Also, the IC50 in test [5] is 11.3 µM; in test [7], 9.29 µM; in test [8], 7.41 µM.

`COc1cc(/C=C/C(=O)/C=C/c2cc(OC)c(OC)c(OC)c2)ccc1OCc1cn(CCCCOc2cc(=O)oc3ccccc23)nn1`: the inhibition of growth at 50 µM was determined as 63% in test [1], 60% in test [2], 5% in test [6] and 65% in test [4].

With `COc1cc(/C=C/C(=O)/C=C/c2cccc3ccccc23)ccc1OCc1cn(CCCCCOc2cc(=O)oc3ccccc23)nn1`, the results for the inhibition of growth at 50 µM in test [1], in test [2] and in test [4] were 42%, 40% and 44%, respectively. For the same compound, in test [3], the “growth inhibition (GI)” value is “inactive”.

On to `COc1cccc(/C=C/C(=O)/C=C/c2ccc(OCc3cn(CCCCCOc4cc(=O)oc5ccccc45)nn3)c(OC)c2)c1`, for which the inhibition of growth at 50 µM in test [1] is 36%; in test [2], 34%; in test [4] it was 37%. Moreover, the “growth inhibition (GI)” value in test [3] is “inactive”.

`COc1cc(/C=C/C(=O)/C=C/c2ccco2)ccc1OCc1cn(CCCCOc2cc(=O)oc3ccccc23)nn1`: the inhibition of growth at 50 µM in test [1] came out at 47%; in test [2] it was 43%; in test [4], 49%. The “growth inhibition (GI)” value in test [3] is “inactive”.

Consider `COc1cc(/C=C/C(=O)/C=C/c2ccco2)ccc1OCc1cn(CCOc2cc(=O)oc3ccccc23)nn1`, for which the inhibition of growth at 50 µM in test [1] was determined as 72%; in test [2], 68%; in test [6] it was 14%; in test [4] it was 78%. Besides, the figures for the IC50 in test [5], in test [7] and in test [8] were 11.8 µM, 9.18 µM and 7.87 µM, respectively.

Regarding `COc1ccccc1/C=C/C(=O)/C=C/c1ccc(OCc2cn(CCCOc3cc(=O)oc4ccccc34)nn2)c(OC)c1`, the inhibition of growth at 50 µM is 53% in test [1], 57% in test [2] and 50% in test [4]. The “growth inhibition (GI)” value in test [3] was “inactive”.

For `COc1cc(/C=C/C(=O)/C=C/c2ccco2)ccc1OCc1cn(CCCOc2cc(=O)oc3ccccc23)nn1`, the inhibition of growth at 50 µM in test [1] is 51%; in test [2] it was 59%; in test [4], 57%. The “growth inhibition (GI)” value in test [3] was “inactive”.

Consider `COc1ccccc1/C=C/C(=O)/C=C/c1ccc(OCc2cn(CCCCCOc3cc(=O)oc4ccccc34)nn2)c(OC)c1`, for which the inhibition of growth at 50 µM in test [1] is 33%; in test [2] it was 30%; in test [4] it was 37%. The “growth inhibition (GI)” value in test [3] is “inactive”.

Turning to `COc1cc(/C=C/C(=O)/C=C/c2cccs2)ccc1OCc1cn(CCCCCOc2cc(=O)oc3ccccc23)nn1`, the inhibition of growth at 50 µM in test [1] was 31%; in test [2], 30%; in test [4] it was 34%. In addition, the “growth inhibition (GI)” value in test [3] was “inactive”.

With `COc1ccc(/C=C/C(=O)/C=C/c2ccc(OCc3cn(CCCCOc4cc(=O)oc5ccccc45)nn3)c(OC)c2)cc1`, the inhibition of growth at 50 µM in test [1] is 40%; in test [2] it was 49%; in test [4], 45%. Besides, in test [3], the “growth inhibition (GI)” value was “inactive”.

Turning to `COc1cccc(/C=C/C(=O)/C=C/c2ccc(OCc3cn(CCCCOc4cc(=O)oc5ccccc45)nn3)c(OC)c2)c1`, the inhibition of growth at 50 µM in test [1] is 44%; in test [2], 46%; in test [4], 47%. For the same compound, in test [3], the “growth inhibition (GI)” value is “inactive”.

For the compound `COc1cc(/C=C/C(=O)/C=C/c2cccs2)ccc1OCc1cn(CCCOc2cc(=O)oc3ccccc23)nn1`, the inhibition of growth at 50 µM in test [1] amounted to 58%; in test [2], 55%; in test [4], 54%. For the same compound, the “growth inhibition (GI)” value in test [3] is “inactive”.

Consider `COc1cc(/C=C/C(=O)/C=C/c2cc(OC)c(OC)c(OC)c2)ccc1OCc1cn(CCCOc2cc(=O)oc3ccccc23)nn1`, for which the inhibition of growth at 50 µM was 76% in test [1], 74% in test [2], 12% in test [6] and 79% in test [4]. The IC50 in test [5] is 10.6 µM; in test [7], 8.65 µM; in test [8] it was 5.43 µM.

`COc1cc(/C=C/C(=O)/C=C/c2ccccc2)ccc1OCc1cn(CCCCOc2cc(=O)oc3ccccc23)nn1`: the inhibition of growth at 50 µM in test [1] was found to be 34%; in test [2] it was 31%; in test [4], 36%. The “growth inhibition (GI)” value in test [3] was “inactive”.

Take `COc1cc(/C=C/C(=O)/C=C/c2cc(OC)c(OC)c(OC)c2)ccc1OCc1cn(CCCCCOc2cc(=O)oc3ccccc23)nn1`: the figures for the inhibition of growth at 50 µM in test [1], in test [2] and in test [4] were 53%, 51% and 55%, respectively. Also, in test [3], the “growth inhibition (GI)” value was “inactive”.

With `COc1cc(/C=C/C(=O)/C=C/c2cccc3ccccc23)ccc1OCc1cn(CCCCOc2cc(=O)oc3ccccc23)nn1`, the values for the inhibition of growth at 50 µM in test [1], in test [2] and in test [4] were 56%, 50% and 54%, respectively. Moreover, the “growth inhibition (GI)” value in test [3] was “inactive”.

As for `COc1cc(/C=C/C(=O)/C=C/c2ccccc2)ccc1OCc1cn(CCOc2cc(=O)oc3ccccc23)nn1`, the inhibition of growth at 50 µM was 56% in test [1], 54% in test [2], 10% in test [6] and 61% in test [4].

For the compound `COc1ccc(/C=C/C(=O)/C=C/c2ccc(OCc3cn(CCCCOc4cc(=O)oc5ccccc45)nn3)c(OC)c2)cc1OC`, the values for the inhibition of growth at 50 µM in test [1], in test [2] and in test [4] were 55%, 53% and 59%, respectively. The “growth inhibition (GI)” value in test [3] was “inactive”.

For the compound `COc1ccc(/C=C/C(=O)/C=C/c2ccc(OCc3cn(CCCCCOc4cc(=O)oc5ccccc45)nn3)c(OC)c2)cc1OC`, the inhibition of growth at 50 µM in test [1] was determined as 45%; in test [2] it was 43%; in test [4], 47%. The “growth inhibition (GI)” value in test [3] is “inactive”.

Consider `COc1cc(/C=C/C(=O)/C=C/c2ccccc2)ccc1OCc1cn(CCCCCOc2cc(=O)oc3ccccc23)nn1`, for which the inhibition of growth at 50 µM was found to be 24% in test [1], 22% in test [2] and 26% in test [4]. In addition, the “growth inhibition (GI)” value in test [3] is “inactive”.

Regarding `COc1ccc(/C=C/C(=O)/C=C/c2ccc(OCc3cn(CCCOc4cc(=O)oc5ccccc45)nn3)c(OC)c2)cc1`, the inhibition of growth at 50 µM in test [1] is 54%; in test [2], 53%; in test [4] it was 56%. Also, in test [3], the “growth inhibition (GI)” value was “inactive”.

`COc1cc(/C=C/C(=O)/C=C/c2ccccc2)ccc1OCc1cn(CCCOc2cc(=O)oc3ccccc23)nn1`: the results for the inhibition of growth at 50 µM in test [1], in test [2] and in test [4] were 45%, 43% and 48%, respectively. In test [3], the “growth inhibition (GI)” value was “inactive”.
